A short description of series [1]: Partition coefficient, log P of the compound. It counts as physicochemical. As to conditions: octanol/water.
Series [2] concerns Mus musculus. The experiment in a line: Toxicity in Plasmodium berghei ANKA infected perorally dosed BALB/c mice (Mus musculus) assessed as induction of behavioral changes administered as single dose. Particulars: in vivo, po. It counts as organism-based. In outline:
(§1)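 Male 5-week-old mice of about 22 g, infected i.p. on day 0 with 2 × 10^7 P. berghei ANKA-parasitized erythrocytes. At 24 h they received one oral dose in 7:3 Tween 80:ethanol diluted with water, 5 mice per group. Animals were watched to day 30 for overt toxicity and behavioral change.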

The next series has as its system U-937. Description: Cytotoxicity against human U937 cells after 72 hrs by MTS assay. It counts as functional, cell-based. Particulars: U-937, 72 h. A digest of the protocol: (§2)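 Exposed to a range of compound concentrations for 72 hr. Viability by MTS/PMS, absorbance at 490 nm. IC50 from logistic dose-response fits, mean of at least three experiments ± SEM.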
A further series concerns HL-60. The experiment in a line: Cytotoxicity against human HL60 cells after 72 hrs by MTS assay. It counts as functional, cell-based. As to conditions: HL-60, 72 h. In outline:
as §2
On the technique in general: Tetrazolium dyes change colour on reduction, which living cells bring about.

Another series relates to SK-MEL-5. Description: Cytotoxicity against human SK-MEL-5 cells after 72 hrs by SRB assay. It counts as functional, cell-based. Particulars: SK-MEL-5, 72 h. A digest of the protocol:
(§3)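 Then 72 hr with a range of compound concentrations. Fixed overnight at 4 °C in 10% TCA, stained 30 min with 0.057% w/v sulforhodamine B in 1% acetic acid, dye solubilised in 10 mM Tris base, read at 510 nm.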
A general note: In SRB staining, fixed cells bind dye roughly in proportion to their protein.

The next series relates to UACC-62. The experiment in a line: Cytotoxicity against human UACC62 cells after 72 hrs by SRB assay. It counts as functional, cell-based. Particulars: UACC-62, 72 h. In outline: as §3
The next series relates to HeLa. The experiment in a line: Cytotoxicity against human HeLa cells after 72 hrs by SRB assay. It counts as functional, cell-based. In outline: as §3
A further series concerns MEF. The experiment in a line: Cytotoxicity against mouse wild type MEF cells after 72 hrs by SRB assay. It counts as cell-based. A digest of the protocol: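 Non-cancerous immortalized fibroblasts grown in DMEM with 10% FBS and 1% pen/strep at 37 °C, 5% CO2, allowed ≥5 h to attach. Dosed over a concentration range for 72 hr. Biomass by SRB: TCA fixation overnight at 4 °C, 0.057% SRB stain for 30 min, Tris solubilisation, A510. IC50 by logistic curve fitting, at least three experiments ± SEM.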

Series [3] in a line: Cytotoxicity against human Hs888Lu cells after 72 hrs by SRB assay. It counts as cell-based. A digest of the protocol: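 Non-cancerous immortalized fibroblasts grown in DMEM with 10% FBS and 1% pen/strep at 37 °C, 5% CO2, allowed ≥5 h to attach. Dosed over a concentration range for 72 hr. IC50 by logistic curve fitting, at least three experiments ± SEM.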
Series [4] concerns Mus musculus. The experiment in a line: Toxicity in Plasmodium berghei ANKA infected BALB/c mice (Mus musculus) assessed as induction of adverse effects at 144 mg/kg, perorally administered as single dose. It counts as organism-based. Details: dose 144 mg/kg, route oral. Particulars: in vivo, po. In outline: as §1
For series [5], the system named is Plasmodium berghei. The experiment in a line: Antiplasmodial activity as survival in Plasmodium berghei ANKA infected BALB/c mice (Mus musculus) after single 13 mg/kg peroral dose. It counts as functional. Particulars: route oral.
Series [6] has as its system Plasmodium berghei. Description: Antiplasmodial activity as survival in Plasmodium berghei ANKA infected BALB/c mice (Mus musculus) at 30 mg/kg peroral dose. It counts as functional. As to conditions: route oral.
The test system of series [7] is Plasmodium berghei. Description: Antiplasmodial activity as reduced parasitaemia in Plasmodium berghei ANKA infected BALB/c mice (Mus musculus) at 30 mg/kg peroral dose. It counts as functional. Details: scale not given: the % may be the effect or the level left. Particulars: route oral.

On to `CCN(CC)C(=O)OCc1ccc(S(=O)(=O)CC(C[C@H]2O[C@@H]3C[C@]4(C)CC[C@H]5[C@H](C)CC[C@@H]([C@H]2C)[C@@]35OO4)C[C@H]2O[C@@H]3C[C@]4(C)CC[C@H]5[C@H](C)CC[C@@H]([C@H]2C)[C@@]35OO4)cc1`, for which the log partition coefficient (logP) (as a rule, the decadic logarithm of the partition coefficient of the neutral form, usually between octanol and water) in series [1] (read-out: logP) came to 8.3.
Consider `C[C@H]1[C@@H](CC(C[C@H]2O[C@@H]3C[C@]4(C)CC[C@H]5[C@H](C)CC[C@@H]([C@H]2C)[C@@]35OO4)CS(=O)(=O)c2ccc(COC(=O)N(C)C)cc2)O[C@@H]2C[C@]3(C)CC[C@H]4[C@H](C)CC[C@@H]1[C@@]24OO3`, for which the Activity result in the series with Mus musculus [2] and with Mus musculus [4] was “Non-toxic” each time. Moreover, the IC50 (as a rule, the concentration at which inhibition is half-maximal) in the series on U-937 was 280 nM; in the series with HL-60, 60 nM; with SK-MEL-5 it was 60 nM; in the series on UACC-62, 40 nM; in the series on HeLa, 110 nM; in the series with MEF, more than 50000 nM. Also, the IC50 in series [3] was more than 50000 nM. Moreover, the logP in series [1] (read-out: logP) is 7.6.
`CCOP(=O)(OCC)OCc1ccc(S(=O)(=O)CC(C[C@H]2O[C@@H]3C[C@]4(C)CC[C@H]5[C@H](C)CC[C@@H]([C@H]2C)[C@@]35OO4)C[C@H]2O[C@@H]3C[C@]4(C)CC[C@H]5[C@H](C)CC[C@@H]([C@H]2C)[C@@]35OO4)cc1`: the logP in [1] (read-out: logP) worked out at 8.8.
With `C[C@H]1[C@@H](CC(C[C@H]2O[C@@H]3C[C@]4(C)CC[C@H]5[C@H](C)CC[C@@H]([C@H]2C)[C@@]35OO4)CS(=O)(=O)CCCCCCO)O[C@@H]2C[C@]3(C)CC[C@H]4[C@H](C)CC[C@@H]1[C@@]24OO3`, the logP in [1] was found to be 9.5.
`C[C@H]1[C@@H](CC(C[C@H]2O[C@@H]3C[C@]4(C)CC[C@H]5[C@H](C)CC[C@@H]([C@H]2C)[C@@]35OO4)CS(=O)(=O)c2ccc(CO)cc2)O[C@@H]2C[C@]3(C)CC[C@H]4[C@H](C)CC[C@@H]1[C@@]24OO3`: the IC50 in the series with U-937 was 280 nM; with HL-60, 130 nM; in the series with SK-MEL-5, 140 nM; in the series with UACC-62, 30 nM; in the series on HeLa, 1100 nM; in the series with MEF, more than 50000 nM. Moreover, in [3], the IC50 is more than 50000 nM. Further, the logP in series [1] (read-out: logP) is 7.
Consider `C[C@H]1[C@@H](CC(C[C@H]2O[C@@H]3C[C@]4(C)CC[C@H]5[C@H](C)CC[C@@H]([C@H]2C)[C@@]35OO4)CS(=O)(=O)Cc2ccc(F)cc2)O[C@@H]2C[C@]3(C)CC[C@H]4[C@H](C)CC[C@@H]1[C@@]24OO3`, for which, in [1] (read-out: logP), the logP amounted to 7.8.
`COc1cccc2c1C(=O)c1c(O)c3c(c(O)c1C2=O)C[C@@](O)(C(=O)CO)C[C@@H]3O[C@H]1C[C@H](N)[C@H](O)[C@H](C)O1` [DOXORUBICIN]: in the series on MEF, the midpoint of inhibition, the IC50, lay at 3400 nM.
Molecule `Cl.OC(c1cc(C(F)(F)F)nc2c(C(F)(F)F)cccc12)C1CCCCN1` (configuration not stated) [MEFLOQUINE HYDROCHLORIDE] registered a Survival in the series with Plasmodium berghei [5] of 11 days.
`CC(C)(N)CNC(=O)C[C@H]1CC[C@]2(CC1)OO[C@]1(O2)C2CC3CC(C2)CC1C3` [OZ277]: the Survival in the series with Plasmodium berghei [6] is 10.7 days. Moreover, the Activity in the series on Plasmodium berghei [7] is given as 99.95%.
With `C[C@H]1[C@H](OC(=O)CCC(=O)[O-])O[C@@H]2O[C@@]3(C)CC[C@H]4[C@H](C)CC[C@@H]1[C@@]24OO3.[Na+]` [SODIUM ARESUNATE], the Survival with Plasmodium berghei [6] was determined as 7.6 days.

The record behind these values is ChEMBL document CHEMBL1140948, “Malaria-infected mice are cured by a single oral dose of new dimeric trioxane sulfones which are also selectively and powerfully cytotoxic to cancer cells” (J Med Chem, 2009).
